Assay results: ChEMBL document CHEMBL4513216, “Probing the Open Global Health Chemical Diversity Library for Multistage-Active Starting Points for Next-Generation Antimalarials” (ACS Infect Dis, 2020)

assay: Toxicity liver stage against HepG2, at 10uM; assay type: cell-based; parameters: test concentration 10 uM, cell line HepG2-A16-CD81EGFP; details: human, HepG2-A16-CD81EGFP cells; read-out: INHIBITION
Method in brief: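 Uninfected HepG2-A16-CD81EGFP cells, 3 × 10^3 per well, 1536-well, plated on prespotted compound at 10 μM final, parasite-free screening media added to match infected plates; puromycin 10 μM positive, DMSO 0.5% negative; run in parallel with 48 h PbLuc assay at 37 °C, 5% CO2; viability by CellTiter-Glo luminescence, normalized to controls.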

SMILES	cytotoxicity at 10 µM [%]
CC(C)CNC[C@H]1COCc2nc3cccnc3n21	-4.48
c1ccc(Cc2nnc([C@H]3CCN(C4CCCCC4)C3)o2)cc1	-1.14
Cc1cc2c(C)cc(O)cc2c(=O)o1	5.73
CCCn1nnc(NCc2ccccc2OCc2ccc(Cl)cc2)n1	2.76
CSCC[C@H](NC(=O)CCn1cc(C(C)=O)c2ccccc21)C(=O)O	-3.91
Cc1csc(NC(=O)c2ccc(NC(=O)N3CCOCC3)cc2)n1	1.11
COCc1nn(CC2CC2)c2c1CN(C(=O)c1ccno1)CC2	10.4
O=C(c1ccncc1)N1CCc2onc(CN3CCCC3)c2C1	-3.7
Cn1cc(CN2CCc3c(COCc4ccncc4)cncc3C2)cn1	-2.37
COc1ccc(CN2C[C@@H]3CN(C(=O)c4ccsc4)C[C@@H]3C2=O)cc1	-3.7
O=C(c1ncccn1)N1C[C@@H]2COC[C@]2(c2nnc(C3CC3)o2)C1	-1.31
CO[C@H]1CN(C(=O)c2ccc(C)o2)[C@@H]2CCCO[C@H]12	-153
CC(C)[C@H](NC(=O)NC1CCS(=O)(=O)C1)C(=O)Nc1cccnc1 (some centres not stated)	6.85
CC(C)n1ncc2c1NC(=O)CC21C(=O)Nc2c(Cl)cc(Cl)cc21 (configuration not stated)	3.38
CCOc1cccc(C(=O)Nc2ccn(CC)n2)c1	8.19
CC(=O)c1ccc(NC(=O)C(C)Cn2cc(Br)cn2)cc1 (configuration not stated)	0.88
COc1c(Br)c(C(=O)NC2CCCCC2)nn1C	6.94
CCc1cc(C(=O)N2CCCC(c3cc(=O)nc4n3CCC4)C2)no1 (configuration not stated)	-2.6
CN(C)CC1(O)CCN(C(=O)Cc2ccc3ccccc3c2)C1 (configuration not stated)	-6.77
COCCC(=O)N1CCC(c2ccc3c(NC(C)C)n[nH]c3n2)C1 (configuration not stated)	0.691
Cc1cc(C)nc(C2CCN(C3CCCCC3)C2)n1 (configuration not stated)	7.33
CCn1ncc(C(=O)NCCc2nc(-c3cccnc3)n[nH]2)c1C	1.94
O=C(O)[C@@H]1CCN(C(=O)c2cscn2)[C@@H]1c1ccc(F)cc1	4.97

SMILES	cytotoxicity at 10 µM [%]
CN(C)C(=O)c1c[nH]nc1C1CCN(S(=O)(=O)c2ccccc2)CC1	-0.358
O=C(Nc1ccccn1)C1CCN(C(=O)COc2ccccc2F)C1 (configuration not stated)	-24.6
CNc1cccc(C2CCCN(C(=O)c3cnccn3)C2)n1 (configuration not stated)	-19.2
CC(C)C1=NOC2(CCN(S(C)(=O)=O)CC2)C1	6.47
CC(C)NC(=O)CCNC(=O)CCc1cc(Br)cs1	-3.16
Cc1ccn(Cc2nc(C(C)OCC(C)C)no2)c(=O)c1 (configuration not stated)	5.56
CCNC(=O)CNC(=O)c1nc(C2CC2)n(-c2ccccc2Cl)n1	5.91
O=C(O)c1ccc(-c2cscn2)cc1	7.68
CC(C)(NCc1cccc(O)c1)c1ccc2c(c1)OCO2	5.12
CC(C)S(=O)(=O)CCN1CCN(C(C#N)c2ccccc2)CC1 (configuration not stated)	0.401
CCc1ccc(CC)c(NCc2cnc(N3CCOCC3)nc2)c1	0.898
CCc1cnc(C(C)NC(=O)N2CCCN(CC(F)F)CC2)s1 (configuration not stated)	-0.423
Cc1cc(C(=O)N2CCNC(=O)CC2)c(C)n1CC(F)(F)F	1.88
CCSCc1csc(-c2ccc(S(C)(=O)=O)cc2)n1	8.21
Cc1csc(CNC(=O)NC2CCCN(S(C)(=O)=O)C2)n1 (configuration not stated)	-6.3
CN(C)c1ncccc1CNC(=O)c1csc(Br)c1	-1.35
Cc1ccccc1C1(CNC(=O)N2CCC(CC(N)=O)CC2)CC1	4.48
CCc1ncc(C(=O)N2CCOCC2CC(=O)c2ccccc2)s1 (configuration not stated)	2.58
Cn1c(=O)ccn(CC(=O)NCC2Cc3ccccc3O2)c1=O (configuration not stated)	-0.387
O=C(Cn1cc(Cl)cn1)Nc1ccc2c(c1)OCO2	4.57
O=C(Nc1ccc2c(ccn2CCN2CCOCC2)c1)c1ccncc1	-2.9
CCN1CCN(CC(O)c2ccc(Br)cc2)CC1 (configuration not stated)	-6.95
Cc1cnn(C2CN(CC(=O)NCC3(c4ccccc4)CC3)C2)c1	-10.9

SMILES	cytotoxicity at 10 µM [%]
COC(=O)CCNC(=O)c1ccc(NC(=O)N(C)CC(C)(C)C)cc1	8.01
Cc1nc(CN2CCN(C(=O)CCC(=O)c3ccccc3)CC2)no1	3.7
O=C1CC2(CCCCC2)C(=O)N1CC(O)COCc1ccccc1F (configuration not stated)	0.611
CC(C)c1nn(C)c(N(C)C)c1CNCC(O)COc1ccccc1 (configuration not stated)	0.142
C=C(C)CN1CCCC(NS(C)(=O)=O)C1 (configuration not stated)	4.21
Cc1cnn(CC2CCCN2C(=O)CCc2c(C)nc(C)[nH]c2=O)c1 (configuration not stated)	-2.79
Cc1ccc(N2CCCC(NC(=O)Cc3csc(C)n3)C2=O)cc1 (configuration not stated)	-1.31
CCC(=O)N1CSCC1C(=O)Nc1ccccc1-c1cccs1 (configuration not stated)	-3.8
NC(=O)C1CCCCN1C(=O)c1ccc(Br)s1 (configuration not stated)	-6.38
OC1CCN(c2ccc(CNc3nc4ccccc4o3)cc2F)CC1	0.833
Cc1nc2ccc(C(=O)N(CCC#N)CCC#N)cc2nc1C	-12.8
CC(C)C1CN(C(=O)c2ccn(C)c(=O)c2)c2ccccc2N1 (configuration not stated)	-6.01
CCOc1ncccc1C(=O)N1CC=C(c2ccc(O)cc2)CC1	8.02
CN1CC(C(=O)NC2(c3cccc(F)c3)CCOCC2)CC1=O (configuration not stated)	15.6
CC(C)n1cc2cc(NC(=O)Cn3cnnn3)ccc2n1	-138
CC(C)CNC(=O)c1ccc(NC(=O)NC(C)C)cc1Cl	5.92
O=C1C(n2nnc(-c3ccsc3)n2)CCN1CC(F)(F)F (configuration not stated)	0.519
CS(=O)(=O)c1cccc(S(=O)(=O)NC(=O)CCC2CCCCC2)c1	0.848
Cc1cc(N2CCCC(OC(=O)CCc3cnn(C)c3)C2)nc(C)n1 (configuration not stated)	0.127
CCN(CC)c1ccc(CNC(=O)C2(C)CCOCC2)cc1F	-4.08
O=C(Cc1ccc2c(c1)CCO2)N1CCCCC1Cn1cccn1 (configuration not stated)	-12.8
CCOC(CC)C(=O)NCCC(=O)N1CCN(c2ccccn2)CC1 (configuration not stated)	-7.4
O=C(NCCc1nnc2n1CCC2)NCC1(c2cccc(F)c2)CC1	-7.94

SMILES	cytotoxicity at 10 µM [%]
CN(Cc1cncnc1)[C@H]1CN(C(=O)c2ccco2)[C@@H]2CCCO[C@@H]21	-101
CCn1cc2c(n1)C(COC)CN(C(=O)CCOc1ccccc1)C2 (configuration not stated)	0.234
Cc1cc(N2CCCC(O)CC2)n2nc(C)c(C)c2n1 (configuration not stated)	7.46
CCc1nc(N)nc(N2CCCC3(CN(C)C(=O)O3)C2)c1C (configuration not stated)	-138
Cc1c(CNCC(C)Oc2cccnc2)c2ccccc2n1CC(N)=O (configuration not stated)	-141
Cc1cc(C)c2c(N(C)CC3CCOC3)ncnc2n1 (configuration not stated)	-146
O=C(NCC1=CCCCC1)C(c1cccnc1)N1CCCC1 (configuration not stated)	-3.78
CN1CCC(N(CCc2ccccc2)C(=O)COCC2CCCO2)CC1 (configuration not stated)	-148
COc1ccccc1CC(=O)N1CCC(OCc2cccnc2)CC1	4.87
CC(=O)N[C@@H](C)C(=O)NCc1cccnc1Oc1ccccc1F	-3.53
COc1ccc(-c2noc(C3CC(C(C)C)=NO3)n2)cc1 (configuration not stated)	-6.64
CC(C)c1ccn(C2(C(=O)O)CCN(c3ccncc3F)CC2)n1	-0.679
c1ccc(-c2noc(CCNC3CCOC4(CCOCC4)C3)n2)nc1 (configuration not stated)	-6.5
CC(C)[C@H]1COC(=O)N1Cc1nnc(-c2ccccc2)o1	0.537
CCc1cnc(C)nc1NCCc1nc(N)cc(O)n1	-0.264
Cc1nc(CNC(=O)CC2C(=O)NCCN2CCC(C)C)n[nH]1 (configuration not stated)	-4.44
Cc1nc(NCCC23CCCN2CCC3)cc(C2CCNCC2)n1	8.37
O=C(CCc1ccc(=O)[nH]n1)N1CCCC(COc2ccc(F)cc2)C1 (configuration not stated)	1.9
CCOCC(O)CN1CCN(C(=O)c2cc(C)ccc2OC)CC1 (configuration not stated)	5.35
Cc1nn(C)c(C)c1C1CCCN1C(=O)CCNS(C)(=O)=O (configuration not stated)	-26
Cc1nn(C)c(Cl)c1C1CCCN1C(=O)CCNc1ncccn1 (configuration not stated)	-7.42
CCc1nnc(CN2CCc3cnc(C)nc3C2)o1	-4.04
CC(NC(=O)c1cccs1)C(=O)Nc1cccnc1N1CCCCC1 (configuration not stated)	-8.94

SMILES	cytotoxicity at 10 µM [%]
COc1ccccc1C(=O)N1CCC(Nc2ccc(C)nn2)CC1	-4.05
Cc1cnn(CCNCc2nnc(-c3ccc(F)cc3)o2)c1	-43.9
CC(NC(=O)Cn1ccc(=O)n(C)c1=O)c1cc(F)ccc1F (configuration not stated)	-4.64
CC(C)c1noc(C(C)N2CCN(Cc3noc(C(C)(C)C)n3)CC2)n1 (configuration not stated)	-14.6
CN(Cc1cccc(C(N)=O)c1)CC1CCCN1c1cccnn1 (configuration not stated)	-9.75
COc1ccc(C(=O)N(C)Cc2nnc3ccccn23)cc1	3.45
CN1CC(C(=O)NCc2cccnc2-n2cccn2)CC1=O (configuration not stated)	-6.18
CCn1cnnc1C1CCN(C(=O)COc2ccc(Cl)cc2)CC1	-3.39
CCc1nc(CN2CCN(C(=O)c3cc(C)no3)CC2)cs1	-21.8
CC(C(=O)NCc1cccc(N2CC=CC2)c1)n1cccn1 (configuration not stated)	-5.07
CNC(=O)[C@@H](c1ccccc1OC)N1CCC[C@H]1C(=O)N1CCC1	1.44
Cc1ccccc1C(=O)N1CCC2(CCCN2CCN(C)C)CC1	3.56
Cc1ccc2c(n1)N(CC1CC1)CCN(C(=O)c1ccncc1F)C2	-0.182
Cc1cc(C(=O)N2CCC3(CC2)CC(c2cccnc2)C(=O)N3C)no1 (configuration not stated)	1.48
CNC(=O)CN1CCCC12CCN(C(=O)c1ccccc1F)CC2	1.58
CC1c2ncc(COc3cccnc3)n2CCN1C(=O)Cc1ccco1 (configuration not stated)	-5.13
COC1COC2(CCN(c3ccc(C#N)cc3)CC2)C1 (configuration not stated)	-79.6
CCN(C)c1ncnc2c1CCN(Cc1nccs1)CC2	-2.46
O=c1ccc2c([nH]1)CCC(NCc1ccc3c(c1)OCO3)C2 (configuration not stated)	6.69
O=C(c1ccccn1)N1C[C@H]2CC[C@@H](C1)N(C(=O)CCC1CCCC1)C2	3.07
